We go through 8 compounds from PMC7135742 (Nature biomedical engineering, 2020).

The target in one assay is LS301. As to the kind of experiment: MST of LS301 with whole-cell lysate. The settings on record: reference: lysate of insulin-stimulated 4T1 cells; sites Y23.
In assay [1] the target is LS301 (cypate-cyclic(DCys-Gly-Arg-Asp-Ser-Pro-Cys)-Lys-OH). Briefly: MST.
The subject of another assay is 4T1 luc/GFP cells. As to the kind of experiment: In vitro blocking study of LS301 uptake. Format: cell-based, murine. Particulars: 24 h, LS301 1 µM, blocking agent 50 µM.
Another assay has as its system pANXA2 in 4T1 cells. As to the kind of experiment: Western blot of pANXA2 levels after insulin / PP2 treatment. Format: cell-based, murine. Particulars: 100 nM insulin 4 h, PP2 co-administration. In short, it runs like this: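 4T1 murine breast cancer cells serum-starved overnight, then treated with 100 nM insulin for 4 h or with PP2, following the same protocol as the insulin imaging study. Cells lysed by ultrasonic homogenisation in RIPA buffer (10 mM Tris-HCl, pH 8.0), and lysates resolved by SDS-PAGE and immunoblotted for pANXA2.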

For assay [2], the system named is A549, MDA-MB-231, and 4T1. As to the kind of experiment: Cellular uptake by fluorescence microscopy, solid cancer cell lines. It counts as cell-based. Particulars: 1 μM cypate, all cells. Put shortly:
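Cells were grown in medium with 10% FBS and penicillin/streptomycin (37°C, 5% CO2), then seeded overnight on 8-chamber slides. Compound stock was made in 20% DMSO in PBS (pH 7.4) and diluted into medium to 1 µM final, then incubated at 37°C for several time points. SYTO 13 nuclear stain was added for 45 min at 37°C before epifluorescence or confocal imaging.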

For the next assay, the system named is tumours. Particulars: cited from earlier work.

ANXA2 (endogenous, 4T1 cells), sequence (P07356 whole entry, looked up, change not shown): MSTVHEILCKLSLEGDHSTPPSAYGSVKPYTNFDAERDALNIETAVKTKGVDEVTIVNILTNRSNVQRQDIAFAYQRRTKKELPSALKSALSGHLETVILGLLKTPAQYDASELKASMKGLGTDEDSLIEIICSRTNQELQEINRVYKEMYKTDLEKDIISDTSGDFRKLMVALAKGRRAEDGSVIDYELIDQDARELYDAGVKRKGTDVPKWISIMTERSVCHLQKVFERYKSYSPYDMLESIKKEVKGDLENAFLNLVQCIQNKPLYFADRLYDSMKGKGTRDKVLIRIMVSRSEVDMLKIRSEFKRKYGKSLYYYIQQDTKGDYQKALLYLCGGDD

“ANXA2 (endogenous, 4T1 cells) (from UniProt P07356) lysate of PP2-treated 4T1 cells”: the KD entry with LS301 is on record as “weaker; reference 0.017 ± 0.004 nM”. Usually Kd stands for the concentration at which binding is half-saturated. A higher Kd goes with lower affinity. Turning to “Purified pANXA2 protein (Annexin A2 phosphorylated at tyrosine 23) (from UniProt P07355 1-339) (natural protein)”, the dissociation constant (Kd) in assay [1] came out at 0.075 nM. In the case of LCKLSL, the “blocking of LS301 binding and internalization in cells” value in the assay on 4T1 luc/GFP cells was “inhibited the binding and internalization of LS301 in cells”. Consider “insulin: stimulates tyrosine-23 phosphorylation of ANXA2”, for which, in the assay with pANXA2 in 4T1 cells, the “effect on pANXA2 levels in 4T1 cells” value is “increased levels of pANXA2 relative to unstimulated cells”. For `CC1(C)C(/C=C/C=C/C=C/C=C2/N(CCC(=O)O)c3ccc4ccccc4c3C2(C)C)=[N+](CCC(=O)[O-])c2ccc3ccccc3c21` [cypate], in assay [2], the “cellular retention of cypate alone” value is recorded as “only transient retention in all cells”. For the compound `CC(C)(C)n1nc(-c2ccc(Cl)cc2)c2c(N)ncnc21` [PP2], the “effect on pANXA2 levels in 4T1 cells” value with pANXA2 in 4T1 cells was “this effect was suppressed”.

As to “Purified ANXA2 protein (Annexin A2) (from UniProt P07355 1-339) (natural protein)”, in assay [1], the dissociation constant Kd turned out to be 0.389 nM. On to Cypate-GRDSPK, for which the “retention of Cypate-GRDSPK in tumours” value in the assay on tumours is listed as “the retention was transient”.
